Results as given in ChEMBL document CHEMBL1126837, “Inhibitors of acyl-CoA:cholesterol acyltransferase. 5. Identification and structure-activity relationships of novel beta-ketoamides as hypocholesterolemic agents” (J Med Chem, 1993).

Key:
[1] = tested on: Rattus norvegicus; test: Tested for percentage change in total cholesterol in cholic acid (0.5%)-cholesterol (1.5%) -peanut oil (5.5%)-fed rats at 30 mg/kg; assay type: functional
In short: (§1)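 Male Sprague-Dawley rats (200-225 g) got a single oral gavage at 4 p.m. The compound was suspended in 1.5% carboxymethylcellulose/0.2% Tween-20 in water; controls got vehicle. Rats then fed ad libitum overnight on chow with 5.5% peanut oil, 1.5% cholesterol and 0.5% cholic acid. Blood was taken by cardiac puncture under ether at 8 a.m. Serum total cholesterol is given as % change versus vehicle controls (unpaired two-tailed t-test, p<0.05).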

[2] = molecular target: O-acyltransferase (Oryctolagus cuniculus, UniProt G1SFD9); test: In vitro inhibition of Acyl coenzyme A:cholesterol acyltransferase in intestinal microsomes isolated from cholesterol-fed rabbits; assay type: functional, Intestine
In short: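 Intestinal microsomes from cholesterol-fed rabbits were incubated with the compound and [1-14C]oleoyl-CoA as substrate. IC50 is the micromolar concentration giving 50% inhibition of enzyme activity. Each determination was done in triplicate.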

[3] = tested on: Rattus norvegicus; test: Tested for percentage change in total cholesterol in cholic acid (0.5%)-cholesterol (1.5%) -peanut oil (5.5%)-fed rats at 3 mg/kg; assay type: functional; in short: as §1

Chain of O-acyltransferase (G1SFD9 1-524): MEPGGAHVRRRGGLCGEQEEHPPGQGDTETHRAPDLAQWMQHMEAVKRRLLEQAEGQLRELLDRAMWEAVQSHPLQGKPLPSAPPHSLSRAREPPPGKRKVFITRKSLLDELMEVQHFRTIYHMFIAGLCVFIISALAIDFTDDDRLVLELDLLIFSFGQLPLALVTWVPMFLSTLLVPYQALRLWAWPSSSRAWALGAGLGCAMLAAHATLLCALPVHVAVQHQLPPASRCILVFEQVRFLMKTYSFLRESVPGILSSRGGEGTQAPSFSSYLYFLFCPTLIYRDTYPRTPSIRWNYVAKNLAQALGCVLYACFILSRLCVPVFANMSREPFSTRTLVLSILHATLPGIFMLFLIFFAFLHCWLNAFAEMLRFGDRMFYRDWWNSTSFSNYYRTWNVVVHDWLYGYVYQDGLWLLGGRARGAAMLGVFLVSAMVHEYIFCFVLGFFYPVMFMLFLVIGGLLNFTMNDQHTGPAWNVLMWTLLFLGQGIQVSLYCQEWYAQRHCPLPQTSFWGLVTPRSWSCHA

SMILES | Change [1] | IC50 [2] | Change [3]
CCCCCCCCCCCC(=O)C(C)(C)C(=O)N(C)c1c(OC)cc(OC)cc1OC | -40% |  | 
CCCCCCCCCCCCCC(=O)CC(=O)Nc1c(C(C)C)cccc1C(C)C | -66% | 6 nM | -38%
CC(C)c1cccc(C(C)C)c1NC(=O)C/C(CC(c1ccccc1)c1ccccc1)=N\O | -1% | 210 nM | 0%
CCCCCCCC1CCC(C(=O)Nc2c(C(C)C)cccc2C(C)C)C(=O)O1 (stereo unspecified) | -11% | 340 nM | 
CC(C)c1cccc(C(C)C)c1NC(=O)CC(=O)c1ccccc1 | -4% | 810 nM | 0%
CCCCCCCCCC(=O)CC(=O)Nc1c(C(C)C)cccc1C(C)C | -54% | 97 nM | -5%
CCCCCCCCCCCCCCC(=O)CC(=O)Nc1c(C(C)C)cccc1C(C)C | -57% | 24 nM | -34%
CCCCCCCCCCC(=O)CC(=O)Nc1c(C(C)C)cccc1C(C)C | -30% | 60 nM | 
CC(C)c1cccc(C(C)C)c1NC(=O)CC(=O)C1(c2ccccc2)CCCC1 | -37% | 11 nM | 
CCCCCCCCCCCC(=O)C(C)(C)C(=O)Nc1c(OC)cc(OC)cc1OC | -44% | 370 nM | 0%
CC(C)c1cccc(C(C)C)c1NC(=O)CC(=O)CCCCCCCCCCOC1CCCCO1 (stereo unspecified) | -67% | 57 nM | -17%
CCCCCCCCCCCC(=O)CC(=O)Nc1c(C(C)C)cccc1C(C)C | -43% | 69 nM | -25%
CC(C)c1cccc(C(C)C)c1NC(=O)CC(=O)CC(c1ccccc1)c1ccccc1 | -43% | 44 nM | -23%
CCCCCCCCCCCCC1CCCC(C(=O)Nc2c(C(C)C)cccc2C(C)C)C(=O)N1 (stereo unspecified) | -47% | 22 nM | 
CC(C)c1cccc(C(C)C)c1NC(=O)CC(=O)C(c1ccccc1)c1ccccc1 | -65% | 35 nM | -21%
CC(C)c1cccc(C(C)C)c1NC(=O)CC(=O)CCCCCCCCCCO | -29% | 230 nM | -2%
CCCCCCCCCCCC(=O)CC(=O)Nc1c(OC)cc(OC)cc1OC | -31% | 150 nM | 
CCCCCCCCCCCCC(=O)CC(=O)Nc1c(C(C)C)cccc1C(C)C | -56% | 11 nM | -31%
CCCCCCCCCCCC(=O)C(C)(C)C(=O)N(C)c1c(C(C)C)cccc1C(C)C | -60% | 1000 nM | 0%
CCCCCCC1CCC(C(=O)Nc2c(C(C)C)cccc2C(C)C)C(=O)O1 (stereo unspecified) | -43% |  | 
CCCCCCCCCCCCC1CC(C(=O)Nc2c(C(C)C)cccc2C(C)C)C(=O)N1 (stereo unspecified) | -20% | 53 nM | 
CC(C)c1cccc(C(C)C)c1NC(=O)CC(O)CC(c1ccccc1)c1ccccc1 (stereo unspecified) | -10% | 3500 nM | 
CCCCCCCC1CC(C(=O)Nc2c(C(C)C)cccc2C(C)C)C(=O)O1 (stereo unspecified) | -26% |  | 
